Compound activity from PubChem BioAssay.
ANO1 activ = TMEM16A chloride channel activators or potentiators, primary screen, cell-based, HTS. Anoctamin-1 (Mus musculus), Q8BHY3. HEK293 TMEM16A/YFP-H148Q/I152L, iodide quench fluorescence; stronger effect = lower value. B-score at 10 µM. 340,000 tested, 0.3% active. AID 623877, 2012;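 active = fluorescence-ratio B-score plate-corrected deviation score at least 3 library SD below zero, with starting fluorescence score within 5 deviations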;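 also: channel opened by trigger with iodide after compound preincubation; score built on the fluorescence ratio of max minus min over baseline; more negative score means more quench and so TMEM16A activation or potentiation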
SR-BI DiI-HDL act = activators of SR-BI mediated DiI-HDL uptake, primary screen, ldlA[mSR-BI] CHO cells, DiI fluorescence; 3 h; 100 = double the neutral-control signal; activation, % at 12.5 µM; 320,000 tested, 0.096% active; AID 504775, 2011;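 active = mean replicate activation of at least 60% and every replicate at or above 60%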;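 also: 0% = median plate neutral-control signal and 100% = twice that signal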
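Test system: SR-BI-overexpressing, LDLR-lacking CHO cells; Medium: Ham's F12 with 0.5% BSA, HEPES 25 mM, pH 7.4; Schedule: 3 h, 37 °C; Technique: bottom-read fluorescence, 550/595 nm.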
ANO1 block = TMEM16A chloride channel inhibitors, primary screen, cell-based, HTS | Anoctamin-1 (Mus musculus), Q8BHY3 | HEK293 TMEM16A/YFP iodide influx fluorescence, ionomycin | normalized B-score (activity score, 25-100; higher = stronger inhibition) at 10 µM | 310,000 tested, 1.2% active;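 active = ratio plate-corrected score three or more library SD toward inhibition, starting fluorescence score within five deviations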;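 also: score derived from kinetic fluorescence span divided by baseline fluorescence per well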
DNA FID counter = compounds displacing fluorescent DNA intercalator, primary screen, artefact control for HCV NS3 helicase inhibitor project, biochemical, FID fluorescence. DNA fluorescent intercalator displacement. inhibition, % at 7.9 µM. 290,000 tested, 0.17% active. AID 1845, 2009; in the data active = inhibition above about 37%;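 also: 0% = vehicle and 100% = reference compound; higher means more ethidium bromide displaced from hairpin DNA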
Kir21 block = inhibitors of mouse Kir2.1 inward-rectifier potassium channel; Inward rectifier potassium channel 2 (Mus musculus), P35561; HEK293-Kir2.1, FluxOR thallium flux fluorescence; stronger effect = lower value; B-score at 10 µM; 310,000 tested, 0.85% active;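 active = fluorescence ratio B-score at or below minus 3 SD of library scores, with starting-brightness B-score within 2 SD, cut at about -4.2 in these data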;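 also: channel flux triggered by added potassium and thallium sulfate stimulus; B-score of peak minus minimum fluorescence over baseline after thallium stimulus; more negative B-score means stronger Kir2.1 block with less thallium influx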
SR-BI HDL uptake = inhibitors of SR-BI mediated HDL lipid uptake, primary screen, ldlA[mSR-BI] cells, fluorescence, single point. inhibition, % at 12.5 µM. 320,000 tested, 0.96% active. ldlA[mSR-BI] CHO cells, DiI-HDL uptake fluorescence, 3 h. AID 488896, 2010. Scavenger receptor class B member 1 (Mus musculus), Q61009;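 active = mean replicate inhibition of at least 70% and a set share of replicates each scoring 70 or more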;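 also: 0% = median of neutral control wells and 100% = median of positive control wells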
TMEM16A reconf = TMEM16A chloride channel inhibitors, confirmation, cell-based, re-confirmation; 2,300 tested, 39% active; shares compounds with ANO1 block; HEK293 TMEM16A/YFP-H148Q, iodide quench fluorescence; ionomycin added to raise cell calcium; AID 652189, 2013; inhibition, % at 10 µM;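 active = mean duplicate percent inhibition, scaled so buffer wells are 0 and the reference blocker 100, over three buffer SD above buffer mean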
HEK293 Ca mobil = calcium mobilization in TMEM16A/YFP HEK293 cells, confirmation, counter-screen for TMEM16A inhibitor project; shares compounds with ANO1 block; Fluo4 calcium mobilization; calcium response (% of ionomycin), % at 10 µM; 2,300 tested, 2% active;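 active = duplicate-averaged calcium signal over 20% of the ionomycin maximum, relative to buffer baseline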;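 also: each well's signal is peak minus trough fluorescence divided by its pre-addition baseline; 0% = buffer wells and 100% = ionomycin wells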
YFP-HEK293 quench = iodide YFP quench changes in parental YFP-HEK293, counter-screen for TMEM16A inhibitor project, cell-based. shares compounds with ANO1 block. ionomycin. YFP ratio F(max-min)/F0 at 10 µM. 2,300 tested, under 10 active. AID 652233, 2013;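 active = yellow fluorescent protein signal ratio exceeding the buffer control mean by over 5 SD of those controls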;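 also: ratio is mean of duplicate wells from kinetic YFP trace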
ClC-1 inh = ClC-1 chloride channel inhibition, selectivity assay for TMEM16A inhibitor project, cell-based, voltage-dependent ClC-1. shares compounds with ANO1 block. CHO ClC-1-YFP, iodide influx fluorescence quench; iodide control reads 0, buffer control 100. 2,300 tested, under 10 active. ratio percent, % at 10 µM;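 active = duplicate-mean ratio percent above the mean of iodide-only control wells, which defines zero, plus 5 of their SD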;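 also: higher percent means stronger block of ClC-1 iodide influx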
Target sequence (P35524 whole entry, looked up): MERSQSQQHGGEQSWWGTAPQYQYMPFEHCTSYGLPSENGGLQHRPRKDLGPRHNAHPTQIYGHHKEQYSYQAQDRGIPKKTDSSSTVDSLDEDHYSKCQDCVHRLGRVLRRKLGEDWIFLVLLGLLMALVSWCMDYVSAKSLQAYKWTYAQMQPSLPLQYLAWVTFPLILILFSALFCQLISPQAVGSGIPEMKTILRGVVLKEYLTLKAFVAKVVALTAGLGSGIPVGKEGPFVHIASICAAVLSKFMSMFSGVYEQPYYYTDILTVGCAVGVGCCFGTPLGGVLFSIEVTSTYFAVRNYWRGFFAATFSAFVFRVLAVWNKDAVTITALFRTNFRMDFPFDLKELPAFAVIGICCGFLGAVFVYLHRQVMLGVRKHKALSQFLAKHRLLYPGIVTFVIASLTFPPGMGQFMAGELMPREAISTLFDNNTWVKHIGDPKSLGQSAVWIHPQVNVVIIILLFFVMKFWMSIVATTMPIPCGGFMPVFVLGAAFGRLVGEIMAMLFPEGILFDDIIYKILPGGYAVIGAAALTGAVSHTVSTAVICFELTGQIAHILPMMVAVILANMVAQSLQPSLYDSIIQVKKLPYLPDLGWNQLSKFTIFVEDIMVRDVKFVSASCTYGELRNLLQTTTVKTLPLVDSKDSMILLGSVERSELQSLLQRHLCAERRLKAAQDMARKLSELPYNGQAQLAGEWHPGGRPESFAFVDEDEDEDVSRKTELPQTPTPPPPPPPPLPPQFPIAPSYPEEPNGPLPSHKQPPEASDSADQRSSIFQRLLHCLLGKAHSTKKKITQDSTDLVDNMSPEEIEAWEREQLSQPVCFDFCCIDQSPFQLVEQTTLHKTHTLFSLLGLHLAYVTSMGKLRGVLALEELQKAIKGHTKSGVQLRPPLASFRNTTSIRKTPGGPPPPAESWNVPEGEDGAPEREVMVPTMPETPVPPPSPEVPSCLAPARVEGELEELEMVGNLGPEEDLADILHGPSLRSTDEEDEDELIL
* hit, by the source's call; i = inactive; · = not tested or not shown. Only some compounds are listed: those with a hit (about 3% of all), similar ones and a draw of the others.

SMILES | ANO1 activ | SR-BI DiI-HDL act | ANO1 block | DNA FID counter | Kir21 block | SR-BI HDL uptake | TMEM16A reconf | HEK293 Ca mobil | YFP-HEK293 quench | ClC-1 inh
Cc1cc(O)ccc1C1(c2ccc(O)cc2C)OC(=O)c2ccccc21 | i | 5 | 25* | -2 | -2.1 | -5 | 43%* | i | -0.94 | -4
COc1cc2nc(CN3CCN(S(=O)(=O)c4cc(C)ccc4C)CC3)[nH]c(=O)c2cc1OC | i | -20 | · | · | · | 20 | · | · | · | ·
O=C(Nc1nnc(-c2cccs2)o1)c1cccc(C(F)(F)F)c1 | i | 4 | 25* | -3 | -0.07 | -4 | i | 26%* | -0.87 | -22
O=C(c1ccco1)N1CCN(S(=O)(=O)c2ccccc2[N+](=O)[O-])CC1 | i | 9 | i | 4 | 0.81 | -9 | · | · | · | ·
Cc1cccc[n+]1CC(=O)/C=C1\N(C)c2ccccc2C1(C)C | i | 31 | i | -1 | 1.1 | -31 | · | · | · | ·
NC(=O)c1cc(S(=O)(=O)Nc2ccc(OC(F)(F)F)cc2)cs1 | i | 11 | i | -1 | 1.2 | -11 | · | · | · | ·
COCCN(C(=O)CCC(=O)Nc1nccs1)C(C(=O)NC(C)(C)C)c1ccc(F)cc1 (stereo unspecified) | i | -2 | 100* | -28 | -1 | 2 | i | i | -1.1 | 0
O=C(CNC(=O)c1cccc(F)c1)NC1CC1 | i | 20 | · | · | · | -20 | · | · | · | ·
O=C(CCc1ccc(S(=O)(=O)NCCc2ccccc2)cc1)N1CCN(Cc2ccc3c(c2)OCO3)CC1 | i | -69 | 25* | -16 | -0.77 | 69 | i | i | -0.82 | -3
CCOC(=O)c1c(NC(=O)c2ccc(C)cc2)sc2c1CC(C)(C)NC2(C)C | · | · | i | 3 | -0.01 | · | · | · | · | ·
COc1ccc(C)cc1-n1nnnc1SCc1cc(=O)n2cc(C)ccc2n1 | i | -14 | 25* | -6 | 0.63 | 14 | i | i | -0.97 | -16
O=C(N/N=C/c1cn(-c2ccccc2)nc1-c1ccc2c(c1)OCCO2)c1ccncc1 | i | 7 | i | -18 | -1.1 | -7 | · | · | · | ·
CCOC(=O)c1sc(NC(=O)CSc2n[nH]c(-c3ccc(Cl)cc3Cl)n2)c(C#N)c1C | i | -14 | 25* | 1 | -3 | 14 | 50%* | i | -0.93 | -14
CSc1ccc(S(=O)(=O)NCCOc2ccccc2C)cc1 | i | 0 | i | -15 | -0.45 | 0 | · | · | · | ·
O=C(Nc1cccnc1)c1ccccc1-c1nc(-c2ccccc2F)no1 | i | 8 | 25* | -9 | -1.1 | -8 | i | i | -0.86 | -12
CN(c1ccccc1)S(=O)(=O)c1cccc(NC(=O)CSc2nnc(N)s2)c1 | i | 3 | 100* | -16 | -2.3 | -3 | 35%* | i | -0.75 | -18
